As usually defined, the IC50 is the concentration at which inhibition is half-maximal.

≈ marks a conversion by molar mass, not a printed value.

Data set [1] has as its system NCI-H928. As to the kind of experiment: Cytotoxicity expressed as the concentration that inhibited incorporation of [3H]-thymidine into cellular DNA of human lung carcinoma cells (H928). It is filed as functional, cell-based. Summed up:
(§1)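 Exponentially growing tumour cells, 1-1.5 × 10⁴ cells/well, in RPMI with 10% bovine serum plus penicillin/streptomycin, exposed 72 h (37 °C, 5% CO₂) to a drug concentration series. Drugs were dissolved in DMSO (≤0.5% final) or in medium. [³H]thymidine incorporation into DNA was read after PBS wash and trypsin harvest. IC50 was interpolated from log dose-response curves, as means of 1-3 experiments in triplicate.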

Data set [2] deals with HT-29. The data set can be described thus: Cytotoxicity in the presence of beta-Glucuronidase (betaG, 5 micro g/ml) towards human colorectal cells (HT-29). It is filed as functional, cell-based. Summed up: (§2)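 Same 72 h [³H]thymidine-incorporation assay (1-1.5 × 10⁴ cells/well in RPMI/10% bovine serum, 37 °C, 5% CO₂), with β-glucuronidase added at 5 µg/mL alongside the drug concentration series. Controls were medium or 0.5% DMSO. IC50 was interpolated from log dose-response curves, as means of 1-3 experiments in triplicate.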

Data set [3] can be described thus: Solubility is determined at pH 4.0. Conditions: buffer. Type of data set: physicochemical. Summed up:
(§3)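 Excess solid was equilibrated 24 h at 25 °C in 100 mM phosphate buffer pH 4.0, or in βG buffer (acetic acid/bis-tris/triethanolamine) pH 7.0. Samples were filtered through 0.22 µm, diluted in mobile phase and quantified by C18 HPLC (45% MeOH/25 mM phosphate pH 2.55, fluorescence ex 397/em 482 nm) against calibration curves. Values are in mg/mL.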

The subject of data set [4] is COLO 205. The data set can be described thus: Cytotoxicity expressed as the concentration that inhibited incorporation of [3H]thymidine into cellular DNA of human colorectal cells (COLO 205). Type of data set: functional, cell-based. Summed up:
as §1

Data set [5] in a line: Cytotoxicity expressed as the concentration that inhibited incorporation of [3H]thymidine into cellular DNA of human cervical cells (CaSki). Type of data set: functional, cell-based. Summed up: as §1
Data set [6] concerns NCI-H928. As to the kind of experiment: Cytotoxicity in the presence of beta-Glucuronidase (betaG, 5 micro g/ml) towards human lung carcinoma cells (H928). Type of data set: functional, cell-based. Summed up:
as §2

The nature of data set [7]: Percentage of compound converted to 9-aminocamptothecin for hydrolysis by beta-Glucuronidase( incubated at pH 7.0 for 2 hr at 37 degrees Celsius at the concentration 0.1 ug/mL). Type of data set: ADME. Particulars: buffer, pH 7, 2 h. Summed up:
(§4)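 The reaction was quenched with ice-cold MeOH/5% H₃PO₄ (6/1) and centrifuged. Supernatant was analysed by reversed-phase C18 HPLC with fluorescence detection (ex 397/em 482 nm) to give the % converted to 9-aminocamptothecin.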

Data set [8] can be described thus: Percentage of compound converted to 9-aminocamptothecin for hydrolysis by beta-Glucuronidase(incubated at pH 7.0 for 2 hr at 37 degrees Celsius at the concentration 0.5 ug/mL). Type of data set: ADME. Particulars: buffer, pH 7, 2 h. Summed up:
as §4

Data set [9] in a line: Percentage of compound converted to 9-aminocamptothecin for hydrolysis by beta-Glucuronidase( incubated at pH 7.0 for 2 hr at 37 degrees Celsius at the concentration 0.01 ug/mL). It is filed as ADME. Conditions: buffer, pH 7, 2 h. Summed up: as §4
Data set [10] is described as follows: Cytotoxicity in the presence of beta-Glucuronidase (betaG, 5 micro g/ml) towards human cervical cells(CaSki). It is filed as functional, cell-based. Summed up:
as §2

Data set [11] in a line: Percentage of compound converted to 9-aminocamptothecin for hydrolysis by beta-Glucuronidase( incubated at pH 7.0 for 2 h at 37 degrees Celsius at the concentration 0.05 ug/mL). Type of data set: ADME. Particulars: buffer, pH 7, 2 h. Summed up:
as §4

Data set [12] concerns HepG2. The data set can be described thus: Cytotoxicity expressed as the concentration that inhibited incorporation of [3H]thymidine into cellular DNA of human hepatocellular cells (HepG2). Type of data set: functional, cell-based. Summed up:
as §1

In data set [13] the test system is HepG2. The data set can be described thus: Cytotoxicity in the presence of beta-Glucuronidase (betaG, 5 micro g/ml) towards human hepatocellular cells (HepG2). Type of data set: functional, cell-based. Summed up:
as §2

A short description of data set [14]: Solubility is determined at pH 7.0. It is filed as physicochemical. Particulars: buffer. Summed up:
as §3

Data set [15] relates to COLO 205. The data set can be described thus: Cytotoxicity in the presence of beta-Glucuronidase (betaG, 5 micro g/ml) towards human colorectal cells(COLO 205). Type of data set: functional, cell-based. Summed up:
as §2

Data set [16] concerns HT-29. The data set can be described thus: Cytotoxicity expressed as the concentration that inhibited incorporation of [3H]thymidine into cellular DNA of human colorectal cells (HT-29). It is filed as functional, cell-based. Summed up: as §1
The test system of data set [17] is HepG2. As to the kind of experiment: Cytotoxicity expressed as the concentration that inhibited incorporation of [3H]-thymidine into cellular DNA of human hepatocellular cells (HepG2). It is filed as functional, cell-based. Summed up: as §1

As for `CC[C@@]1(O)C(=O)OCc2c1cc1n(c2=O)Cc2cc3c(NC(=O)OCc4ccc(O[C@@H]5O[C@H](C(=O)O)[C@@H](O)[C@H](O)[C@H]5O)cc4)cccc3nc2-1`, the IC50 in the data set with NCI-H928 [1] was 300 nM; with HT-29 [2] (ht-29) it was 6.6 nM; in the data set with COLO 205 [4] (colo 205), 200 nM; in [5], 190 nM; in the data set on NCI-H928 [6] it was 7.9 nM; in data set [10], 7.8 nM. Further, the IC50 with HepG2 [12] is 110 nM; with HepG2 [13], 2.9 nM; in the data set with COLO 205 [15] (colo 205), 8 nM; in the data set with HT-29 [16], 150 nM. Moreover, the solubility came to 500 µg/mL (≈ 725 µM) in data set [3] and 110 mg/kg in data set [14]. Moreover, the Conversion in [7] is given as 98%; in data set [8], 92%; in data set [9], 45%; in data set [11] it was 92%.

Regarding `CC[C@@]1(O)C(=O)OCc2c1cc1n(c2=O)Cc2cc3c(N)cccc3nc2-1` [9-AMINOCAMPTOTHECIN], the IC50 in the data set on NCI-H928 [1] was 7.9 nM; in the data set on COLO 205 [4] (Homo sapiens, COLO 205), 6.6 nM; in data set [5] (Homo sapiens), 8.5 nM; in the data set with HepG2 [12], 3.5 nM; in the data set with HT-29 [16], 7.4 nM. For the same compound, the figures for the solubility in data set [3] and in data set [14] were 6 µg/mL (≈ 16.5 µM) and 0.06 mg/mL (≈ 165 µM), respectively.

With `CC[C@@]1(O)C(=O)OCc2c1cc1n(c2=O)Cc2cc3c(NC(=O)OCc4ccc(O[C@@H]5O[C@H](C(=O)[O-])[C@@H](O)[C@H](O)[C@H]5O)cc4)cccc3nc2-1.[K+]`, the IC50 was 11 nM in the data set on HT-29 [2] (Homo sapiens, HT-29); 460 nM in the data set on COLO 205 [4] (colo 205); 510 nM in data set [5]; 280 nM with HepG2 [17]; 9.1 nM in [10] (Homo sapiens); 6.7 nM in the data set with HepG2 [13]. Also, the half-maximal inhibitory concentration (IC50) in the data set with COLO 205 [15] (Homo sapiens, COLO 205) came to 8.2 nM. This compound came in with a solubility in [3] of 25000 µg/mL.

Turning to `CC[C@@]1(O)C(=O)OCc2c1cc1n(c2=O)Cc2cc3ccccc3nc2-1` [CAMPTOTHECIN], the IC50 with NCI-H928 [1] came out at 7.8 nM; in the data set on COLO 205 [4] (Homo sapiens, COLO 205), 5.4 nM; in data set [5] (Homo sapiens), 8.5 nM; in the data set on HepG2 [12], 6.3 nM.
